# Experiment: Toxicity liver stage against HepG2, at 10uM
# Assay type: cell-based
# Parameters: test concentration 10 uM, cell line HepG2-A16-CD81EGFP
# Conditions: human, HepG2-A16-CD81EGFP cells; read-out: INHIBITION
# How it was run: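 Uninfected HepG2-A16-CD81EGFP cells, 3 × 10^3 per well, 1536-well, plated on prespotted compound at 10 μM final, parasite-free screening media added to match infected plates; puromycin 10 μM positive, DMSO 0.5% negative; run in parallel with 48 h PbLuc assay at 37 °C, 5% CO2; viability by CellTiter-Glo luminescence, normalized to controls.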
row,Structure (SMILES),cytotoxicity at 10 µM [%]
1,NC1CCCCN(Cc2cc(-c3ccccc3OC(F)(F)F)no2)C1 (configuration not stated),-4.52
2,CC1(C(=O)N2CCOCC2)CN(Cc2cccnc2)CCO1 (configuration not stated),-9
3,Cc1cc(N(C)C)cc(C2CCN(S(=O)(=O)c3cccs3)C2)n1 (configuration not stated),7.17
4,O=c1ccc(-c2cccs2)nn1CN1CCOC(c2ccccc2)C1 (configuration not stated),7.57
5,CC(=O)N1[C@@H](C(=O)NCC2CC2)C[C@@H]2CN(Cc3ccco3)C[C@@H]21,4.22
6,Cc1nccn1C1CCCN(C(=O)COCC2CC2)C1 (configuration not stated),-11.7
7,COc1cccnc1NC(=O)c1ccc(COCC(F)(F)F)cc1,-2.4
8,CCCNc1ncc(C2CC(=O)NCc3nc4ccccn4c32)cn1 (configuration not stated),-3.69
9,O=C(Cc1ccsc1)N1CCC(Cn2cc(CCO)nn2)CC1,1.67
10,Cc1nc(CNCc2ccc(N3CCC(CO)CC3)nc2)cs1,1.58
11,Cn1ccc(C(=O)NCc2ccc(Cn3ccnc3)cc2)cc1=O,3.32
12,COc1cccc(C)c1C(=O)N1CCc2ncnc(NCCO)c2CC1,5.69
13,Cc1csc(CNC(=O)NC(C)c2ccc3c(c2)OCCO3)n1 (configuration not stated),-5.72
14,Cc1ccc(NC(=O)c2cc(S(=O)(=O)N3CCCCC3)c[nH]2)cc1F,1.26
15,O=C(CNC(=O)c1cc(Cl)ccn1)Nc1nccs1,-1.87
16,CCS(=O)(=O)N1CCCC2(CCCN2C(=O)c2cscn2)C1 (configuration not stated),8.25
17,CCOc1ncnc2c1CCN(Cc1cccs1)CC2,10.2
18,Oc1cccc(CNCCC2CCCO2)c1 (configuration not stated),4.08
19,COCc1nc(CNc2cccc(-c3csc(C)n3)c2)cs1,1.98
20,Cc1cnn(CC2CCCN2C(=O)c2cc3c(F)cccc3[nH]2)c1 (configuration not stated),-12.7
21,CCc1ccc(O)c(C(=O)NC2CCN(C(=O)OC)CC2)c1,1.89
22,Cc1cc(C)n(C2CCN(S(=O)(=O)N3CCC(C)CC3)CC2)n1,6.36
23,Cc1nc(C2CCCN2C(=O)c2ccccc2)ncc1C(N)=O (configuration not stated),-1.47

row,Structure (SMILES),cytotoxicity at 10 µM [%]
1,CCN(CC)C(=O)c1nnsc1-c1ccccc1,1.88
2,Fc1ccc(COCC2CCN(Cc3ccccn3)CC2)cc1,-2.67
3,CCN1CCNC(=O)C12CCN(S(=O)(=O)c1ccccc1)CC2,0.464
4,Cc1nc(NCCc2ccccc2)cc(C(=O)N2CCCCC2)n1,-6.27
5,O=S(=O)(NCC1(O)CCOc2ccccc21)c1ccccc1F (configuration not stated),7.22
6,Cc1nn(C)c(Cl)c1C1CCCN1C(=O)c1ccc[nH]1 (configuration not stated),-8.57
7,Cn1nccc1-c1ccc2nc(C3CCN(CC4CC4)CC3)nn2c1,5.85
8,O=C(NCC1CCOCC1)[C@H]1C[C@@H]2CCN(c3nncs3)C[C@@H]2O1,1.73
9,COc1cccnc1NC(=O)COC1CCCC1,8.06
10,Cc1nc(COC(=O)c2cccc3c2OCCO3)cs1,1.4
11,CCS(=O)(=O)N1CCC(NC(=O)c2cc(C)ccc2O)CC1,-8.92
12,Cc1ccc(C)c(Oc2cc(-n3nc(C)c(C#N)c3N)nc(C)n2)c1,69.5
13,c1cc2n(n1)CC(CNCc1ccc(OC3CCCCC3)nc1)CN2 (configuration not stated),-8.49
14,COc1cc(S(=O)(=O)Nc2cn[nH]c2)ccc1Br,-1.47
15,Cc1csc([C@H]2C[C@H]3CN(Cc4cc(C)on4)CC[C@@H]3O2)n1,-98
16,O=C(c1ccnc(-n2ccnc2)c1)N1CCCC(n2ccnc2)C1 (configuration not stated),0.956
17,CCCc1nnsc1C(=O)NCC(O)c1cccs1 (configuration not stated),4.15
18,Cn1c(C2CC2)nc2c1CCN(CCOc1ccc(C#N)cc1)C2,-9.39
19,COCC(C)(O)CNC(=O)COc1ccccc1OC (configuration not stated),-12.2
20,CCCS(=O)(=O)c1ccc(N2CCC(Cc3ccccc3)CC2)nn1,-7.91
21,CC(C)c1nccc(CN2CCC(O)(CN3CCCCC3)C2)n1 (configuration not stated),-1.95
22,CC/C=C(\C)CN1CCC(CNC(=O)c2c[nH]c(=O)c(Cl)c2)C1 (configuration not stated),-13.2
23,Cc1noc(CNC(=O)C2CSCCC(=O)N2)n1 (configuration not stated),2.42

row,Structure (SMILES),cytotoxicity at 10 µM [%]
1,Cc1cc(CSCc2csc(CS(C)(=O)=O)n2)no1,-2.49
2,CC(=O)NCC(=O)NCC1Cn2nnc(-c3cccc(F)c3)c2CO1 (configuration not stated),-6.77
3,Cc1oc(-c2ccoc2)nc1CN1CCC[C@H]1CO,-16.5
4,CNC(=O)c1cccc(NC(=O)c2ccnc(N(C)C)c2)c1C,4.9
5,CC(C)(C)n1ncc2c(=O)n(CC(=O)NCc3ccccc3Cl)cnc21,-9.03
6,CCN1C(=O)CC[C@@H]2[C@H]1CCN2C(=O)Cc1cccc(OC)c1,0.657
7,CN(C)C(=O)N1CCC(C(=O)NCCNc2ncccc2C#N)CC1,18.3
8,CC(=O)Nc1nc(CS(=O)(=O)Cc2ccccc2)cs1,-3.39
9,CCOc1ccc2[nH]c3c(N(C)CC4OCCO4)ncnc3c2c1,15.2
10,Cn1ccnc1CN1CCC2(CC(=O)N(c3ccccn3)C2)C1 (configuration not stated),-74.6
11,COCCc1noc(CN(C)C2CCCN(c3cccnn3)C2)n1 (configuration not stated),-8.64
12,Cc1nc(C(=O)N2CCCN(Cc3cnn(C)c3)CC2)ccc1C#N,-0.514
13,Cn1cc(C(=O)Nc2ccc(CC(=O)NCC(F)(F)F)cc2)nn1,10.8
14,COC(=O)c1cccc(CN(C)Cc2ncnn2C)c1C#N,-4.23
15,CCc1cc(NCCNc2ccncc2C)n2nc(C)c(C)c2n1,3.29
16,Cc1nnsc1CN1CC[C@@](O)(C2CCC2)[C@H](C)C1,11.8
17,O=C1NCCCCC1SCc1coc(-c2ccccc2)n1 (configuration not stated),11.6
18,CN1CCCC(c2nc3c([nH]2)CC(C)(C)CNC3=O)C1 (configuration not stated),9.01
19,CCN(CC)Cc1cn2c(n1)CN(C(=O)Cc1ccsc1)CC2,-143
20,CC(C)c1nn(C)c(N(C)C)c1CNCc1cccc2cccnc12,-11.2
21,O=S(=O)(c1c(F)cccc1F)N1CCCC1c1nnc2n1CCCCC2 (configuration not stated),11.2
22,c1ccc(OC2COC3(CCN(Cc4ccccn4)CC3)C2)cc1 (configuration not stated),-69.2
23,CC(NC(=O)NCc1ccccc1F)(C(=O)O)c1ccco1 (configuration not stated),-5.64

row,Structure (SMILES),cytotoxicity at 10 µM [%]
1,O=C(NCCc1nncn1C1CC1)c1cnn(Cc2ccccc2)c1,-2.36
2,O=C(O)CC[C@@H]1CN(c2ncnc3[nH]ccc23)CC[C@@H]1N1CCOCC1,-15.8
3,CCNc1ccnc(N2Cc3cnn(Cc4ccc(F)cc4)c3C2)n1,10
4,Cc1cc(C(=O)N2CCC[C@]3(C[C@@H](OCC4CC4)CO3)C2)no1,-78.9
5,CN(C)C(=O)CN1C[C@H]2CC[C@@H](C1)N(C/C=C/c1ccc(F)cc1)C2,-7.65
6,CC(C)Cc1noc(CNc2cccc(-c3nnnn3C)c2)n1,4.6
7,Cc1ccsc1CNC1CCCc2c1cnn2C (configuration not stated),2.27
8,CC(C)C(Sc1nnnn1C1CC1)C(=O)NCc1ccccc1 (configuration not stated),-3.46
9,CC1(C)OC(=O)N(CC(=O)N2CCC(c3ccccc3Cl)C2)C1=O (configuration not stated),-21.4
10,CC(Oc1ccc(F)cc1F)C(=O)N1CCC2(CC1)CC(=O)N(C)C2 (configuration not stated),1.63
11,Cc1cc(C(=O)N2CCCC2)ccc1NCCO,-3.87
12,CN(Cc1ccccc1)C(=O)[C@@H]1Cc2[nH]cnc2CN1C,-3.92
13,Cc1nc(CN2CCN(C3CCOC3)Cc3cccnc32)cs1 (configuration not stated),8.91
14,CC(C(=O)N1CCCCC1)N1CCN(c2nccs2)CC1 (configuration not stated),22.1
15,Cc1ncsc1C(=O)NC1CCN(Cc2cccnc2)CC1,-7.49
16,COCCN(CC1CCCO1)C(=O)CCNC(=O)c1ccccc1F (configuration not stated),-41.7
17,CC(C)c1nnc2n1CCN(C(=O)c1cccc(S(C)(=O)=O)c1)C2,-28.4
18,COC(=O)c1ccc(C(=O)N2CCCC(Nc3ccc(F)cc3)C2)cc1 (configuration not stated),1.34
19,Cc1ccc(N2CCCC(N(C)Cc3cc(C)no3)C2)nn1 (configuration not stated),11.9
20,Cc1c[nH]cc1C(=O)N1CCN(CCc2cccs2)CC1,-6.8
21,CCc1ccc(CN2CCNC(C(=O)N3CCN(C)CC3)C2)nc1 (configuration not stated),7.68
22,CCc1noc(CS(=O)(=O)c2cccc(OC)c2)n1,6.7
23,Cc1cc(NC(=O)CCN2CCCCC2Cn2cncn2)no1 (configuration not stated),4.23

row,Structure (SMILES),cytotoxicity at 10 µM [%]
1,c1cnnc(N2CCCC2CNc2ncnc3ccsc23)c1 (configuration not stated),-8.87
2,Cc1ccc(CC2CCCN2CC(=O)NCc2ccccn2)cc1 (configuration not stated),6.46
3,COCCNC(=O)CN(C)Cc1ccc(F)cc1Cl,-1.02
4,COc1ccc(S(=O)(=O)N2CCC(S(C)(=O)=O)CC2)cc1C,2.4
5,Cc1cc(CN(C)C(=O)NC2CCN(S(C)(=O)=O)CC2)no1,3.25
6,Nc1cc2c(nn1)CCN(C(=O)C1CCc3ccccc31)C2 (configuration not stated),-6.58
7,CC(C)C(=O)NCc1ccc(N2CCCC2)nc1,-18.4
8,Cc1ccc(-n2ncc(C(=O)N3CCCC3c3cnn(C)c3)c2C)cc1 (configuration not stated),-7.79
9,CCNC(=O)C1CCCN(c2ccc(C#N)cc2C(F)(F)F)C1 (configuration not stated),1.28
10,CSCC(C)(O)CNC(=O)c1cc(Cl)ccc1Cl (configuration not stated),9.88
11,O=C(Cc1cccnc1)N1CCC2(CCN(CC3CCCCC3)C2)CC1,-1.28
12,CNc1ccc(C2CN(c3cc(C)nc(N)n3)CCO2)nc1 (configuration not stated),4.72
13,O=C(O)CC(CC(=O)NCc1ccsc1)c1cccs1 (configuration not stated),-8.43
14,COc1ccccc1C(C)NC(=O)N1CCN(Cc2ccc(Br)s2)CC1 (configuration not stated),10.5
15,CC(c1nc(C2CC2)no1)N1CCN(Cc2nnc(C3CC3)o2)CC1 (configuration not stated),7.7
16,CCc1cnc(NC2CCc3c(ccc(=O)n3C)C2)nc1 (configuration not stated),-125
17,CC(NC(=O)c1ccsc1)c1ccc2c(c1)NC(=O)CO2 (configuration not stated),-11.7
18,O=C(O)c1cc(S(=O)(=O)N2CCOc3ccccc32)cc(Cl)c1Cl,-4.36
19,c1csc(-c2nc(CN3CCn4c(nnc4C4CC4)C3)co2)c1,7.17
20,Cc1ccc(-c2noc(Cn3nc(C(N)=O)ccc3=O)n2)cc1,-1.6

# Source: ChEMBL document CHEMBL4513216, “Probing the Open Global Health Chemical Diversity Library for Multistage-Active Starting Points for Next-Generation Antimalarials” (ACS Infect Dis, 2020)
